pIC50: −log10 of the molar value. Entries after “also recorded” stand apart in the source; their conditions may differ. Each block holds one compound with its values, some of them ahead of it.
Tests used:
pGL3-Control construct = assay: Luciferase expression from control construct pGL3-Control in T47D cells; type: cell-based, human; details: for pIC50: Homo sapiens, T47D, read-out: IC50 on luciferase expression from pGL3-control
Summary of the method: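 T47D cells in DMEM/F12 with 10% FCS were transiently transfected with the constitutive pGL3-Control luciferase construct. Cells were treated with test compound and exposed to hypoxia (1% O2). Luciferase read-out as % inhibition = (1 − treated/induced light output) × 100. IC50 taken from concentration-response data, one experiment in triplicate.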

HIF-1 [1] = assay: T47D cell-based reporter assay for HIF-1 activity; set-up: species or system human
Summary of the method: (§1)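 PC-3 or T47D cells in DMEM/F12 with 10% FCS were transiently transfected with the HIF-1 reporter pHRE3-TK-luc. HIF-1 was induced by hypoxia (1% O2) or 10 μM 1,10-phenanthroline with test compound present. % inhibition = (1 − treated/induced luminescence) × 100. IC50 from concentration-response data, one experiment in triplicate. Potency given as fold change in IC50 relative to a reference analogue.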

HIF-1 [2] = assay: PC-3 cell-based reporter assay for HIF-1 activity; set-up: species or system human
Summary of the method: as §1

[3] = tested on: NADH-ubiquinone oxidoreductase (complex I); assay: Respiration of digitonin-permeabilized T47D cells, complex I substrates; type: cell-based, human; details: malate and pyruvate
PC-3 cells = assay: Cell proliferation/viability assay, PC-3; type: cell-based, human; details: normoxic or hypoxic conditions, data not shown
Summary of the method: (§2)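 Cells kept in DMEM/F12 with 10% FCS and antibiotics at 37°C. Plated at 30,000 cells/well and left overnight, then given test compound in serum-free medium. After 30 min, incubated 48 h under normoxia (5% CO2/95% air) or hypoxia (1% O2/5% CO2/94% N2). Viability read by neutral red or by sulforhodamine B (TCA fix, 0.4% dye, Tris extraction, A490 minus A690). Reported as % inhibition versus control.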

MDA-MB-231 cells = assay: Cell proliferation/viability assay, MDA-MB-231; type: cell-based, human; details: normoxic or hypoxic conditions, data not shown
Summary of the method: as §2

VEGF = assay: ELISA assay for secreted VEGF protein in T47D cells; type: cell-based, human; details: 16 h; for effect on hypoxic induction of secreted VEGF protein: hypoxia (1% O2)
Summary of the method: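 T47D cells plated at 356,000/well and incubated overnight at 37°C. Test compound added in serum-free DMEM/F12. After 30 min in air, treatment continued 16 h under 1% O2/5% CO2/94% N2 or with 10 μM 1,10-phenanthroline. Secreted VEGF in conditioned medium measured by ELISA and normalised to total lysate protein (BCA assay).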

HIF-1α protein = assay: Western blot for nuclear HIF-1α protein in T47D cells; type: cell-based, human; details: T47D nuclear extract; for effect on induction of HIF-1α protein by hypoxia: 4 h hypoxia (1% O2)
Summary of the method: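 T47D cells plated at 10 × 10^6 per 100 mm dish for 16 h. Test compound given 30 min at 37°C, then 10 μM 1,10-phenanthroline or 1% O2 for 4 h. Nuclear extracts (60 μg protein) run on 8% SDS-PAGE and blotted to nitrocellulose. Probed with anti-HIF-1α monoclonal antibody (1:500, 1 h, RT), then HRP anti-mouse (1:30,000, 40 min), with chemiluminescent detection.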

pIC50 (pGL3-Control construct): 5.59
Compound: CC(=O)C1=CC[C@H]2[C@]3(C)CC[C@H]4C(C)(C)CCC[C@]4(CO)[C@H]3CC(=O)[C@]2(C)[C@H]1C=O [Compound 9, 22-hydroxy-24-methyl-12,24-dioxoscalar-16-en-25-al]

pIC50 (pGL3-Control construct): 4.64
Compound: COC(=O)[C@]12CCCC(C)(C)[C@@H]1CC[C@@]1(C)[C@@H]3CC=C(C(C)=O)[C@H](C=O)[C@@]3(C)C(=O)C[C@@H]12 [Compound 8, 24-methyl-12,24,25-trioxoscalar-16-en-22-oate]
reduction in potency of HIF-1 inhibition in comparison to 7 (HIF-1 [1]): 5 to 7 fold | reduction in potency of HIF-1 inhibition in comparison to 7 (HIF-1 [2]): 11 to 15 fold

Compound: C=C(C)[C@H]1Cc2c(ccc3c2O[C@@H]2COc4cc(OC)c(OC)cc4[C@@H]2C3=O)O1 [rotenone, reference compound]
effect on complex I-mediated mitochondrial respiration [3]: inhibited

Compound: C/C(=C\CCc1ccoc1)CC/C=C(\C)CCCC1=CC(=O)OC1 [Compound 6, furospongolide]
selectivity towards HIF-1 inhibition relative to suppression of hypoxic T47D cell proliferation/viability (HIF-1 [1]): more than 10 fold | effect on cell proliferation/viability (PC-3 cells): Neither 6 nor the 6/6a mixture affected | effect on cell proliferation/viability (MDA-MB-231 cells): Neither 6 nor the 6/6a mixture affected | effect on increase in secreted VEGF protein level caused by 1,10-phenanthroline (VEGF; 30 μM, 1,10-phenanthroline (10 μM)): did not affect | effect on hypoxic induction of secreted VEGF protein (VEGF): decreased hypoxic induction of secreted VEGF proteins in a concentration-dependent manner; also recorded: inhibits hypoxic induction of HIF-1 target VEGF protein | effect on hypoxic induction of secreted VEGF protein (VEGF; listed as Furospongolide): blocked the induction | effect on induction of HIF-1α protein by 1,10-phenanthroline (HIF-1α protein; 4 h 1,10-phenanthroline 10 μM): only weakly inhibited | effect on induction of HIF-1α protein by hypoxia (HIF-1α protein): blocked the induction of HIF-1α protein by hypoxia; also recorded: blocks the induction of nuclear HIF-1 α protein accumulation | effect on induction of HIF-1α protein by hypoxia (HIF-1α protein; listed as Furospongolide): inhibiting the hypoxic induction of HIF-1α protein | effect on complex I-mediated mitochondrial respiration [3]: selectively inhibits mitochondrial complex I-mediated respiration; also recorded: disrupting complex I

Compound: CC(=O)C1=CC[C@H]2[C@]3(C)CC[C@H]4C(C)(C)CCC[C@]4(CO)[C@H]3C[C@H](O)[C@]2(C)[C@H]1C=O [Compound 7, 22-Hydroxy-24-methyl-12α-hydroxy-24-oxoscalar-16-en-25-al]
effect on luciferase expression from control construct pGL3-Control (pGL3-Control construct; Figure 1B, 1D): suppressed luciferase expression
